High-throughput results from PubChem BioAssay.
Shown are actives, neighbours in structure and some others; about 4.6% of the full set was active somewhere.
OX1R antag-1: OX1R (HCRTR1) antagonists, primary screen, fluorescence, CHO/OX1R cells, Fluo-8 calcium, orexin A | actives 0.43% (n = 330,000) | inhibition, % at 5 µM | AID 434989, 2010 | Fluo-8 calcium fluorescence | Orexin/Hypocretin receptor type 1 (Homo sapiens), O43613;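 active = inhibition above its plate's threshold, mean inhibition of all tested compounds on the plate plus 3 SD, cut at about 37% in these data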
Target sequence (O43613 whole entry, looked up): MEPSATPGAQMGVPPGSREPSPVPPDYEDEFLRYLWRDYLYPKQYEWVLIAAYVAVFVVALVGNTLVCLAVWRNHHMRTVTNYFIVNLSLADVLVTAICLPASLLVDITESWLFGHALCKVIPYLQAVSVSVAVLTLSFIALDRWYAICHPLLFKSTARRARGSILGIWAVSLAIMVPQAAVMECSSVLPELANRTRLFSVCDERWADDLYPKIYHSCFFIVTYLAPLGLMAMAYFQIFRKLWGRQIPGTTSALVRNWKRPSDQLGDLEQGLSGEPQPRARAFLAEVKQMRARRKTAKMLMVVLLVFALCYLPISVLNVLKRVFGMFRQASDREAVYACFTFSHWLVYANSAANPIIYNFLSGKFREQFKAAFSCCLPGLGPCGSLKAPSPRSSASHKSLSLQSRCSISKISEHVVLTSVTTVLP
OX1R antag-2: antagonists of human orexin 1 receptor (OX1R) | Orexin/Hypocretin receptor type 1 (Homo sapiens), O43613 | OX1R-expressing cells, FRET antagonist read-out | inhibition, % at 6.6 µM | actives 1.8% (n = 330,000) | AID 485270, 2010; in the data active = inhibition mostly above about 38%, no sharp cut-off; inactive = mostly below about 40%
CHO parental Ca: ATP-evoked calcium signal inhibitors, parental CHO, primary screen, counter-screen for OX1R antagonist project, cell-based, fluorescence, Fluo-8 calcium dye; inhibition, % at 5.6 µM; actives 0.63% (n = 330,000); parental CHO-K1, ATP-induced calcium, Fluo-8 fluorescence; AID 463079, 2010;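 active = inhibition above that plate's mean sample inhibition plus 3 SD, cut at about 26% in these data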
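Material: parental CHO cells / Compound: single nominal dose of 5.6 µM per compound / Signal: Fluo-8 fluorescence / Replicates: singlicate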
GPR7 antag: GPR7 receptor antagonists, primary screen, cell-based, fluorescence, single concentration; actives 1.1% (n = 290,000); Neuropeptides B/W receptor type 1 (Homo sapiens), P48145; GPR7-expressing cells, fluorescence antagonist assay; inhibition, % at 4.4 µM; in the data active = inhibition above about 16%, passing the limit was not always enough;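 note: cells stimulated with the agonist NPW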
TAAR1 antagonist: human TAAR1 antagonists, primary screen, Fluo-8 calcium fluorescence, CHO RD-HGA16 cells; Trace amine-associated receptor 1 (Homo sapiens), Q96RJ0; antagonist; inhibition, % at 3 µM; actives 1.5% (n = 360,000);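 active = inhibition above a per-plate cutoff, the mean inhibition of test compounds on that plate plus 3 SD, cut at about 49% in these data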
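Test system: CHO RD-HGA16 cells bearing hTAAR1 | Reagent: β-PEA, EC80 | Compound dosing: 3 µM, single point | Schedule: Dye loading 75 min at 37 °C, then 30 min room temperature | Signal: Calcium fluorescence with Fluo-8 | Evaluation: Percent inhibition of PEA-evoked calcium signal, max/basal emission ratio | Control set: DMSO-only wells and EC80 β-PEA-stimulated wells | Repeats: Singlicate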
TAAR1 agonist: human TAAR1 agonists, primary screen, Fluo-8 calcium fluorescence, CHO RD-HGA16 cells; Trace amine-associated receptor 1 (Homo sapiens), Q96RJ0; vehicle wells 0%, saturating PEA agonist 100%; activation, % at 3 µM; actives 0.99% (n = 360,000); AID 624467, 2012;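 active = activation above the mean activation of all test compounds in the run plus 3 SD, cut at about 38% in these data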
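Assay system: CHO-derived RD-HGA16 cells with stable Gα16 and human TAAR1; timing: 17-24 h seeding, 75 min 37 °C dye, 30 min RT; read-out: % activation from peak over basal fluorescence ratio, DMSO-to-PEA scaled; measured by: kinetic Fluo-8 calcium fluorescence; benchmarks: low control DMSO, high control PEA (EC100); doses: 3 µM single concentration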
Hits are given with their value.

Results for CSc1nn(CCC#N)c(=O)[nH]c1=O ?
TAAR1 antagonist: inactive; TAAR1 agonist: inactive

How did CC(=O)Cc1nsc(NC(=O)c2ccc(-c3ccc(F)cc3)o2)n1 do in these assays?
OX1R antag-1: inactive; OX1R antag-2: 61; CHO parental Ca: inactive; GPR7 antag: inactive; TAAR1 antagonist: inactive; TAAR1 agonist: inactive

What do the screens show for `c1ccc(-c2csc3ncnc(NCc4ccccn4)c23)cc1`?
OX1R antag-1: inactive; OX1R antag-2: inactive; CHO parental Ca: inactive; GPR7 antag: inactive; TAAR1 antagonist: 53; TAAR1 agonist: inactive

Results for O=C(Nc1cc(C(F)(F)F)ccc1N1CCOCC1)C1Cc2ccccc2CN1C(=O)c1ccco1 (stereo unspecified) ?
OX1R antag-1: inactive; OX1R antag-2: inactive; CHO parental Ca: inactive; GPR7 antag: 40; TAAR1 antagonist: inactive; TAAR1 agonist: inactive

What do the screens show for `Cc1ccc(S(=O)(=O)N2CC3(O)CN(C(=O)OC(C)C)N(C(=O)OC(C)C)CC3(OC(=O)NCc3ccccc3F)C2)cc1` (stereo unspecified)?
TAAR1 antagonist: 60; TAAR1 agonist: inactive

What do the screens show for `CCc1ccc(S(=O)(=O)NCCc2csc(-c3ccccc3)n2)s1`?
OX1R antag-1: inactive; OX1R antag-2: 41; CHO parental Ca: inactive; GPR7 antag: inactive; TAAR1 antagonist: inactive; TAAR1 agonist: inactive

How did Cc1cccc(C(=O)NC2CCN(S(=O)(=O)c3cccc(F)c3)CC2)c1 do in these assays?
TAAR1 antagonist: inactive; TAAR1 agonist: inactive

How did C=CCNC(=S)N(C)[C@H]1C[C@H]2c3cc(-c4ccccc4C)ccc3CCN2C[C@H]1[C@H](C)O do in these assays?
TAAR1 antagonist: inactive; TAAR1 agonist: inactive

Results for CCN(CC(=O)Nc1c(F)cccc1F)C(=O)Cc1csc(-c2ccccc2)n1 ?
OX1R antag-1: inactive; OX1R antag-2: 63; CHO parental Ca: inactive; TAAR1 antagonist: inactive; TAAR1 agonist: inactive

How did Cc1cccc2c1-c1sc(C(=O)Nc3nccs3)cc1CO2 do in these assays?
OX1R antag-1: inactive; OX1R antag-2: 50; CHO parental Ca: inactive; GPR7 antag: inactive; TAAR1 antagonist: inactive; TAAR1 agonist: inactive

How did COc1cc(CCC(=O)Nc2ccc(S(=O)(=O)N3CCCC3)cc2)cc(OC)c1OC do in these assays?
OX1R antag-1: inactive; OX1R antag-2: inactive; CHO parental Ca: inactive; TAAR1 antagonist: inactive; TAAR1 agonist: inactive

What do the screens show for `CCN(CC)C(=O)c1ncn2c1C(=O)NC[C@H]2C`?
TAAR1 antagonist: inactive; TAAR1 agonist: inactive

What do the screens show for `N#C/C(=C\Nc1ccc2c(c1)OCCO2)C(=O)NCc1ccco1`?
OX1R antag-1: inactive; OX1R antag-2: inactive; CHO parental Ca: inactive; GPR7 antag: inactive; TAAR1 antagonist: inactive; TAAR1 agonist: inactive

How did CNC(=O)Nc1cccc2cccnc12 do in these assays?
OX1R antag-1: inactive; OX1R antag-2: inactive; CHO parental Ca: inactive; GPR7 antag: inactive; TAAR1 antagonist: inactive; TAAR1 agonist: inactive

What do the screens show for `CC(=O)NC(c1ccccc1)c1nc(-c2cccc(F)c2)cs1` (stereo unspecified)?
TAAR1 antagonist: inactive; TAAR1 agonist: inactive

What do the screens show for `O=C(N[C@H](Cc1ccccc1)C(=O)N(CCC1=CCCCC1)CC1CC1)[C@H]1O[C@@H](n2ccc(=O)[nH]c2=O)[C@H](O)[C@@H]1O`?
TAAR1 antagonist: inactive; TAAR1 agonist: inactive

How did CCc1nc2ccc(C(=O)Nc3ccc(OC)c(OC)c3)cn2c1N(C)Cc1ccc(N(C)C)cc1 do in these assays?
TAAR1 antagonist: inactive; TAAR1 agonist: inactive

What do the screens show for `Fc1cccc2sc(Nc3nc4cc5c(cc4s3)OCCO5)nc12`?
OX1R antag-1: inactive; OX1R antag-2: inactive; CHO parental Ca: inactive; GPR7 antag: inactive; TAAR1 antagonist: inactive; TAAR1 agonist: inactive
